One test has as its system MIA PaCa-2. The experiment in a line: Antiproliferative activity against human MIA PaCa-2 cells assessed as reduction in cell viability incubated for 3 days by MTT assay. It is filed as functional, cell-based. To be noted: MIA PaCa-2, 72 h. The method, boiled down:
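MTT assay. Cells were seeded at 3000–6000/well and incubated overnight, then exposed to compound or DMSO vehicle for 3 days in RPMI-1640 or DMEM with 10% FBS at 37 °C, 5% CO2. MTT (3 mg/ml) was added for 3 h at 37 °C, formazan was dissolved in DMSO and absorbance read at 570 nm. IC50 from three independent experiments, mean ± SD.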

The target of test [1] is Signal transducer and activator of transcription 3 (Homo sapiens) (UniProt P40763). The experiment in a line: Inhibition of STAT3 phosphorylation in human BxPC-3 cells at 1 uM after 16 hrs by western blot analysis. The class given is cell-based. The method, boiled down: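 Cells were seeded in 6-well plates (BxPC-3 500 × 10^3, MIA PaCa-2 200 × 10^3 cells/well) and exposed to compound for 16 h. Lysis was at 4 °C by sonication in Tris/NaCl/Triton/SDS buffer, pH 7.4, with protease and phosphatase inhibitors. Lysates were run on SDS-PAGE, transferred to PVDF and probed for STAT3, pSTAT3 and NQO1 with GAPDH as loading control. Immunoblots were imaged on an Odyssey system.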
In general terms: A western blot detects proteins with antibodies after separation by electrophoresis.

Test [2] deals with Protein cereblon/E3 ubiquitin-protein ligase ZFP91 (Homo sapiens, UniProt Q96SW2+Q96JP5). The experiment in a line: Protac activity at CRBN/ZFP91 in human BxPC-3 cells assessed as ZF91 protein degradation at 1 uM incubated for 16 hrs in presence of proteasome inhibitor carfilzomib by western blot analysis. It is filed as cell-based. An outline of the steps:
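BxPC-3 cells pretreated 1 h with carfilzomib at 1 μM, then exposed 16 h. Lysates blotted for ZFP91 with GAPDH control; bands quantified by densitometry.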

Test [3] addresses Protein cereblon/Signal transducer and activator of transcription 2 (Homo sapiens) (UniProt Q96SW2+P52630). The experiment in a line: Protac activity at CRBN/STAT2 in human BxPC-3 cells assessed as STAT2 degradation incubated for 16 hrs by proteomic analysis. It is filed as cell-based. An outline of the steps: (§1)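 TMT 10plex proteomics. […] Samples (75 μg) were reduced with DTT, alkylated with 2-chloroacetamide, acetone-precipitated, trypsin-digested overnight at 37 °C and TMT-labeled for LC-MS/MS relative quantitation.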

Test [4] deals with Protein cereblon/Kunitz-type protease inhibitor 1 (Homo sapiens) (UniProt Q96SW2+O43278). Nature of the test: Protac activity at CRBN/SPINT1 in human BxPC-3 cells assessed as SPINT1 degradation incubated for 16 hrs by proteomic analysis. It is filed as cell-based. An outline of the steps:
as §1

The target of test [5] is Protein cereblon/E3 ubiquitin-protein ligase SHPRH (Homo sapiens) (UniProt Q96SW2+Q149N8). Nature of the test: Protac activity at CRBN/SHPRH in human BxPC-3 cells assessed as SHPRH degradation incubated for 16 hrs by proteomic analysis. The class given is cell-based. An outline of the steps:
as §1

For test [6], the target named is Protein cereblon/Desmoplakin (Homo sapiens) (UniProt Q96SW2+P15924). Nature of the test: Protac activity at CRBN/DSP in human BxPC-3 cells assessed as DSP degradation incubated for 16 hrs by proteomic analysis. It is filed as cell-based. An outline of the steps:
as §1

In test [7] the target is Protein cereblon/Signal transducer and activator of transcription 3 (Homo sapiens, UniProt P40763+Q96SW2). The experiment in a line: Protac activity at CRBN/STAT3 in human BxPC-3 cells assessed as STAT3 degradation incubated for 16 hrs by proteomic analysis. The class given is cell-based. An outline of the steps: (§2)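 BxPC-3 cells exposed 16 h in triplicate (control, PROTAC) or duplicate (other arms); lysed in RIPA at 4 °C, 75 μg protein per sample. Reduced with DTT (1 h, 55 °C), alkylated with 2-chloroacetamide, acetone-precipitated, trypsin-digested overnight at 37 °C, TMT 10plex labelled, relative quantitation by LC-tandem MS.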
Chain of Protein cereblon/Signal transducer and activator of transcription 3 (P40763 2-770 limits assumed): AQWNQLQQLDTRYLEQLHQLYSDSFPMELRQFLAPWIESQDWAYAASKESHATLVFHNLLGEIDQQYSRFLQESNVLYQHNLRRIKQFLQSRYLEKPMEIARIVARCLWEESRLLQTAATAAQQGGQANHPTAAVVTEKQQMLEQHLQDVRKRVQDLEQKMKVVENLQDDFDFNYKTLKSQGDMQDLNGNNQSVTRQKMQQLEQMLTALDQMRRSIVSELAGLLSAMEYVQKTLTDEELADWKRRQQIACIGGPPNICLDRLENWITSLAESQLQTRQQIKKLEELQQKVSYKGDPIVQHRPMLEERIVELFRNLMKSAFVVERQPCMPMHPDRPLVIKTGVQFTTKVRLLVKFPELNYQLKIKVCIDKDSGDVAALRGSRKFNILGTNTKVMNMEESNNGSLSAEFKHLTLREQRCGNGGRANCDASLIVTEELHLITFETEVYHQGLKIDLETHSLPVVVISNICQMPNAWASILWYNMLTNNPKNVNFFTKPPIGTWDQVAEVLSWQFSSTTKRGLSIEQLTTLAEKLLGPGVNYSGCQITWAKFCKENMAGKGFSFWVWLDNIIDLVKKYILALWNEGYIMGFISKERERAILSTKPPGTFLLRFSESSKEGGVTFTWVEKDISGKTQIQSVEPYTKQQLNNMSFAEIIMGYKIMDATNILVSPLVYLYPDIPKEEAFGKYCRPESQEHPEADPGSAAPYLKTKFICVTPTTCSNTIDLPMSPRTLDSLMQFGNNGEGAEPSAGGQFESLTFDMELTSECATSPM
Chain of Protein cereblon/Signal transducer and activator of transcription 3 (Q96SW2 whole entry partner): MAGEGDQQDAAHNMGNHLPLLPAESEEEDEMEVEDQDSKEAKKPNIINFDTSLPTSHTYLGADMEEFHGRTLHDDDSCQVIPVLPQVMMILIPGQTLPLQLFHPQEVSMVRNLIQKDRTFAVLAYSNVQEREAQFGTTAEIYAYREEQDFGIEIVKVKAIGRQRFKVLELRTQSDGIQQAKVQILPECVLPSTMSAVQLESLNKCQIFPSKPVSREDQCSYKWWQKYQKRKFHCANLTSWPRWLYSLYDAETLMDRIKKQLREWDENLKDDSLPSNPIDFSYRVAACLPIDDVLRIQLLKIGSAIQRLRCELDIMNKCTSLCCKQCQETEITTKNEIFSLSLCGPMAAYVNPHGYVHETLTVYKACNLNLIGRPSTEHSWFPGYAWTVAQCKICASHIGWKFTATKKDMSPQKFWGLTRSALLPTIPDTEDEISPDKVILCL

In test [8] the target is Protein cereblon/Protein LTV1 homolog (Homo sapiens) (UniProt Q96SW2+Q96GA3). The experiment in a line: Protac activity at CRBN/LTV1 in human BxPC-3 cells assessed as LTV1 degradation incubated for 16 hrs by proteomic analysis. The class given is cell-based. The method, boiled down:
as §1

Test [9] concerns the target Protein cereblon/Agrin (Homo sapiens) (UniProt Q96SW2+O00468). The experiment in a line: Protac activity at CRBN/Agrin in human BxPC-3 cells assessed as Agrin degradation incubated for 16 hrs by proteomic analysis. It is filed as cell-based. An outline of the steps: as §1
In test [10] the target is Protein cereblon/Procollagen-lysine,2-oxoglutarate 5-dioxygenase 2 (Homo sapiens) (UniProt Q96SW2+O00469). The experiment in a line: Protac activity at CRBN/PLOD2 in human BxPC-3 cells assessed as PLOD2 degradation incubated for 16 hrs by proteomic analysis. The class given is cell-based. An outline of the steps: as §1
The target in test [11] is Protein cereblon/Nectin-1 (Homo sapiens) (UniProt Q96SW2+Q15223). Nature of the test: Protac activity at CRBN/Nectin-1 in human BxPC-3 cells assessed as Nectin-1 degradation incubated for 16 hrs by proteomic analysis. It is filed as cell-based. An outline of the steps: as §1
The target of test [12] is Protein cereblon/DNA polymerase delta subunit 4 (Homo sapiens) (UniProt Q9HCU8+Q96SW2). Nature of the test: Protac activity at CRBN/POLD4 in human BxPC-3 cells assessed as POLD4 degradation incubated for 16 hrs by proteomic analysis. The class given is cell-based. An outline of the steps:
as §1

The target in test [13] is Protein cereblon/Cyclin-D1-binding protein 1 (Homo sapiens) (UniProt Q96SW2+O95273). Nature of the test: Protac activity at CRBN/CCNDBP1 in human BxPC-3 cells assessed as CCNDBP1 degradation incubated for 16 hrs by proteomic analysis. The class given is cell-based. The method, boiled down: as §1
Test [14] is described as follows: Upregulation of Arx protein levels in human BxPC-3 cells incubated for 16 hrs by proteomic analysis. It is filed as functional. The method, boiled down:
as §2

The nature of test [15]: Upregulation of IL1RL1 protein levels in human BxPC-3 cells incubated for 16 hrs by proteomic analysis. The class given is functional. An outline of the steps:
as §2

The nature of test [16]: Upregulation of SYNC protein levels in human BxPC-3 cells incubated for 16 hrs by proteomic analysis. The class given is functional. An outline of the steps:
as §2

A short description of test [17]: Upregulation of ZNF430 protein levels human BxPC-3 cells incubated for 16 hrs by proteomic analysis. The class given is functional. The method, boiled down:
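BxPC-3 cells exposed to compound (2 μM) or DMSO control for 16 h, then lysed in RIPA buffer at 4 °C. Protein quantified by BCA; 75 μg per sample. TMT 10plex labeling: DTT reduction (1 h, 55 °C), 2-chloroacetamide alkylation (30 min, RT), acetone precipitation, overnight trypsin digestion at 37 °C, then LC-tandem MS relative quantitation. Control and treated samples run in triplicate.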

Test [18] in a line: Upregulation of GDF15 protein levels in human BxPC-3 cells incubated for 16 hrs by proteomic analysis. The class given is functional. The method, boiled down:
as §2

Test [19] can be described thus: Upregulation of MPV17 protein levels in human BxPC-3 cells incubated for 16 hrs by proteomic analysis. The class given is functional. An outline of the steps:
as §2

Test [20] in a line: Upregulation of EPHB3 protein levels in human BxPC-3 cells incubated for 16 hrs by proteomic analysis. It is filed as functional. The method, boiled down:
as §2

Another test concerns BXPC-3. The experiment in a line: Antiproliferative activity against human BxPC-3 cells harboring ZFP91siRNA assessed as reduction in cell viability incubated for 48 hrs by MTT assay. It is filed as functional, cell-based. To be noted: BXPC-3, 48 h. The method, boiled down:
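BxPC-3 cells were transfected with ZFP91 siRNA or scrambled control siRNA using Lipofectamine RNAiMAX in Opti-MEM, 5 pmol siRNA per complex. Compound was added together with the siRNA complex.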
(Tetrazolium dyes change colour on reduction, which living cells bring about.)

The source made the active and inactive calls. The rule behind the calls is not given here.

By IC50 is commonly meant the concentration at which inhibition is half-maximal.

Chain of Protein cereblon/Kunitz-type protease inhibitor 1 (Homo sapiens) (O43278 whole entry, looked up): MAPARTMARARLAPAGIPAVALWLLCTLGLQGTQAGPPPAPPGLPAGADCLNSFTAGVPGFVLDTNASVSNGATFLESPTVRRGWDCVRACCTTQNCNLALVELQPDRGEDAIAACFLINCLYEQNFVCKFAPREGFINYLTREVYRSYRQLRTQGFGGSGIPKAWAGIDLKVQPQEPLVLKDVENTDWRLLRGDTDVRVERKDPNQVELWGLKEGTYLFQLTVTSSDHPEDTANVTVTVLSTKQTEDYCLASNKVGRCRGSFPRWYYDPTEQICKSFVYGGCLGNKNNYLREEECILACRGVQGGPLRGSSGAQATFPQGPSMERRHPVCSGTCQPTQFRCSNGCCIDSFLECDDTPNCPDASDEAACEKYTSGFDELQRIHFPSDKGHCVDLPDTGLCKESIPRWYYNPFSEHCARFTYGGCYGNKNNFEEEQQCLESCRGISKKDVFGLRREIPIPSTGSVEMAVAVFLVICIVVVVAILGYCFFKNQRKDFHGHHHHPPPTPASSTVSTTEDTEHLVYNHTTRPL
Chain of Protein cereblon/Kunitz-type protease inhibitor 1 (Homo sapiens) (Q96SW2 whole entry, looked up): as the sequence (Q96SW2 whole entry partner) above
Chain of Protein cereblon/Signal transducer and activator of transcription 2 (Homo sapiens) (P52630 whole entry, looked up): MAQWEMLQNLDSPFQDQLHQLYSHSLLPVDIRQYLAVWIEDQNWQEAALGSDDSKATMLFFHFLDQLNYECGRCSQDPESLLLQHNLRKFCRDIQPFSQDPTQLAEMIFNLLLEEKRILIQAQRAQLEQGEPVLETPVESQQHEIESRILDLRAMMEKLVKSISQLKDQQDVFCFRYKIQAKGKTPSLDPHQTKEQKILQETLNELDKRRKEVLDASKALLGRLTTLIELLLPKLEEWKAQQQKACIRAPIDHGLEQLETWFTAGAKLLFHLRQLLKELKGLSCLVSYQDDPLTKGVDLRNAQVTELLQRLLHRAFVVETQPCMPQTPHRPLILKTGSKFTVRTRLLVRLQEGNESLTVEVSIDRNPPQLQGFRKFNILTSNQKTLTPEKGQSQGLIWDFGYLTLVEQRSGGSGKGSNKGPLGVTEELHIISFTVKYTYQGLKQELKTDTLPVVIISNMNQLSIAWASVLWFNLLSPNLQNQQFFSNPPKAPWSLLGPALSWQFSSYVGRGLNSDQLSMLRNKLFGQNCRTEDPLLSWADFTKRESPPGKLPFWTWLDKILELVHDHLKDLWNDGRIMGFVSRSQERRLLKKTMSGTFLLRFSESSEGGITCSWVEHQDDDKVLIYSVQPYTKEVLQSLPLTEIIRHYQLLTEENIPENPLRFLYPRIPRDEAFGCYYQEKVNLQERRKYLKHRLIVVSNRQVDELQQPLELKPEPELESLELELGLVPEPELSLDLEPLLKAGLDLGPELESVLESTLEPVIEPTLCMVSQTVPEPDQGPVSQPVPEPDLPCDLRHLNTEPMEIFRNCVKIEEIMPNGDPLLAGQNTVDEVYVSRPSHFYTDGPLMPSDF
Chain of Protein cereblon/Signal transducer and activator of transcription 2 (Homo sapiens) (Q96SW2 whole entry, looked up): as the sequence (Q96SW2 whole entry partner) above
Chain of Protein cereblon/Protein LTV1 homolog (Homo sapiens) (Q96GA3 whole entry, looked up): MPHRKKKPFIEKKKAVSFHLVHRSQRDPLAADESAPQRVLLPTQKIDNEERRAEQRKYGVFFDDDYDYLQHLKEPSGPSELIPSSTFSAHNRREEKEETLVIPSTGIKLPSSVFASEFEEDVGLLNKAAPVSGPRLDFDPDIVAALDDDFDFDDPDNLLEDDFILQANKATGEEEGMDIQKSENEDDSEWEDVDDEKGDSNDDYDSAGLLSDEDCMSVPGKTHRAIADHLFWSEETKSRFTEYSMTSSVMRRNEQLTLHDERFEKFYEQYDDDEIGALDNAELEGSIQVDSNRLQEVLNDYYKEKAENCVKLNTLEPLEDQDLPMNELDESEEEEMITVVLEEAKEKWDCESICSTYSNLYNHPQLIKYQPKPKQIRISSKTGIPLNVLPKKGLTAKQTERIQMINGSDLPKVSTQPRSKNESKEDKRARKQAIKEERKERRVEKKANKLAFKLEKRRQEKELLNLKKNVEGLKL
Chain of Protein cereblon/Protein LTV1 homolog (Homo sapiens) (Q96SW2 whole entry, looked up): as the sequence (Q96SW2 whole entry partner) above
Chain of Protein cereblon/DNA polymerase delta subunit 4 (Homo sapiens) (Q96SW2 whole entry, looked up): as the sequence (Q96SW2 whole entry partner) above
Chain of Protein cereblon/DNA polymerase delta subunit 4 (Homo sapiens) (Q9HCU8 whole entry, looked up): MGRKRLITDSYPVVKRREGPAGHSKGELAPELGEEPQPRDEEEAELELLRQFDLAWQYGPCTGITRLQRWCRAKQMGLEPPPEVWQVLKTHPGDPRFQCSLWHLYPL

Turning to `O=C1CCC(N2C(=O)c3cccc(NCCCCCC4CCN(CCNC(=O)c5cc6c(o5)C(=O)c5ccccc5C6=O)CC4)c3C2=O)C(=O)N1` (configuration not stated), the concentration for half-maximal inhibition (IC50) is 1 µM in the test with MIA PaCa-2 and 1.2 µM with BXPC-3. Further, the inhibition entry in test [1] was “Active”. The outcome in test [2] was inactive. Further, the log2FC in test [3] was -0.9; in [4], -0.85; in test [5], -0.74; in [6], -0.7; in test [7] it was -0.69; in test [8], -0.69. Also, the log2FC in test [9] was -0.68; in test [10], -0.63; in test [11], -0.63; in [12], -0.61; in test [13], -0.59; in test [14], 1.54. Besides, the log2FC in test [15] came out at 1.24; in [16], 1.04; in test [17], 0.77; in [18], 0.69; in test [19] it was 0.66; in test [20], 0.65.
